In ChEMBL document CHEMBL4321823, “Benzyl Phenylsemicarbazides: A Chemistry-Driven Approach Leading to G Protein-Biased Dopamine D4 Receptor Agonists with High Subtype Selectivity” (J Med Chem, 2019):
Active and inactive are the calls of the source. No cut-off for these calls is given here.

What was measured:
D(3) dopamine receptor = D(3) dopamine receptor (Homo sapiens, UniProt P35462); experiment: Displacement of [3H] Spiperone from human D3 receptor expressed in CHO cells by competitive radioligand binding assay; format: cell-based
[1] = molecular target: Delta-type opioid receptor (Homo sapiens, UniProt P41143); experiment: Displacement of [3H] diprenorphine from delta opioid receptor (unknown origin)
Homo sapiens [2] = species on record: Homo sapiens; experiment: Selectivity index, ratio of Ki for displacement of [3H] Spiperone from human D2L receptor expressed in CHO cells to Ki for displacement of [3H] Spiperone from human D4.4 receptor expressed in CHO cells; format: cell-based
In short: (§1)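 Competition binding against [3H]spiperone on membranes of CHO cells stably expressing cloned human D2L, D2S, D3 or D4.4 receptors. Ki from monophasic curve fits; mean ± SEM of three to seven experiments, each in triplicate. Selectivity calculated as Ki(D2L, D2S or D3) divided by Ki(D4.4).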

[3] = molecular target: T1, Alpha-2A adrenergic receptor (Homo sapiens, UniProt P08913); experiment: Displacement of [3H] RX821002 from alpha2A adrenergic receptor (unknown origin)
T1 sequence (P08913 whole entry): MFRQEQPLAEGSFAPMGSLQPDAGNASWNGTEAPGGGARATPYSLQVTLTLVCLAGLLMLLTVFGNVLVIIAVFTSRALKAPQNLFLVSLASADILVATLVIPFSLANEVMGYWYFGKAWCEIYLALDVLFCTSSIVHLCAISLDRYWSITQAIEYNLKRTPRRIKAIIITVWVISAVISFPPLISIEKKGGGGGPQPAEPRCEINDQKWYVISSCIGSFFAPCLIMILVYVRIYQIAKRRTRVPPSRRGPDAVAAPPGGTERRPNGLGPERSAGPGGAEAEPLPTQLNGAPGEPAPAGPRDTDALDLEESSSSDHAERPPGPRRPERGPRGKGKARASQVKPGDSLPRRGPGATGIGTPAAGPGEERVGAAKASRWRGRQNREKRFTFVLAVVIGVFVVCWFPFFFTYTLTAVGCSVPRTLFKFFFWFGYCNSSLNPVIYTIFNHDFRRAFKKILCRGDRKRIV

[4] = molecular target: Beta-1 adrenergic receptor (Homo sapiens, UniProt P08588); experiment: Displacement of [3H] CGP12177 from beta1 adrenergic receptor (unknown origin)
D(4) dopamine receptor = molecular target: T2, D(4) dopamine receptor (Homo sapiens, UniProt P21917); experiment: Agonist activity at human D4 receptor expressed in HEK293T cells co-expressing G-alphaqi assessed as accumulation of inositol monophosphate using d2-labelled IP1 conjugate incubated for 90 mins by HTRF assay; format: functional, cell-based
T2 sequence (P21917 whole entry): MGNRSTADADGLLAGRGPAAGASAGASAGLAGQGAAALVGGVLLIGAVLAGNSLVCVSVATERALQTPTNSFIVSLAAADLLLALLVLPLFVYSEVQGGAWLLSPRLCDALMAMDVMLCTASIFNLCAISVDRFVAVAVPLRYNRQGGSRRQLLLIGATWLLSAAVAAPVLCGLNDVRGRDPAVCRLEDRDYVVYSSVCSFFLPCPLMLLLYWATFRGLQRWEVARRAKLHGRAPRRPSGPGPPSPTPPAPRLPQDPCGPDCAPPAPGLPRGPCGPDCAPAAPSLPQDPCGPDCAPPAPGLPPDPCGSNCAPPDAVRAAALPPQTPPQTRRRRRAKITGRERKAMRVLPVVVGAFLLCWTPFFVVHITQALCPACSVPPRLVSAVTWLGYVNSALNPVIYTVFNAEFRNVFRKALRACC

D(1A) dopamine receptor = D(1A) dopamine receptor (Homo sapiens, UniProt P21728); experiment: Displacement of [3H] SCH23390 from D1 receptor (unknown origin)
[5] = molecular target: T3, Alpha-1A adrenergic receptor (Homo sapiens) (UniProt P35348); experiment: Antagonist activity at human alpha1A adrenergic receptor expressed in HEK293T cells assessed as accumulation of inositol monophosphate using d2-labelled IP1 conjugate incubated for 60 mins by HTRF assay; format: functional, cell-based
T3 sequence (whole entry): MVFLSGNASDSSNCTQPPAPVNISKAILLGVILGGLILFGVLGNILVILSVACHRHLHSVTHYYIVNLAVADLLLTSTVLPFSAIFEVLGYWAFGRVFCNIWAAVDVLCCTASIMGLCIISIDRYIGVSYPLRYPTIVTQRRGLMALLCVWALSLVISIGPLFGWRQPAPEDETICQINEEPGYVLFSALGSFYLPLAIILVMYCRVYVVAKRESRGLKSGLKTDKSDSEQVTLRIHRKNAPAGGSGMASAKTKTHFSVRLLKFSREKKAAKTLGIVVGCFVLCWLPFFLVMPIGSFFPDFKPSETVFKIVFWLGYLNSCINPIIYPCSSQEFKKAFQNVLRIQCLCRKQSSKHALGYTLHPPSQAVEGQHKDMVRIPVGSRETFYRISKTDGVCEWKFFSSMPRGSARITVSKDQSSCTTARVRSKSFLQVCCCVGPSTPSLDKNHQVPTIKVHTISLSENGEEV

[6] = molecular target: T4, Muscarinic acetylcholine receptor M1 (Homo sapiens, UniProt P11229); experiment: Displacement of [3H] NMS from muscarinic M1 receptor (unknown origin)
T4 sequence (P11229 whole entry): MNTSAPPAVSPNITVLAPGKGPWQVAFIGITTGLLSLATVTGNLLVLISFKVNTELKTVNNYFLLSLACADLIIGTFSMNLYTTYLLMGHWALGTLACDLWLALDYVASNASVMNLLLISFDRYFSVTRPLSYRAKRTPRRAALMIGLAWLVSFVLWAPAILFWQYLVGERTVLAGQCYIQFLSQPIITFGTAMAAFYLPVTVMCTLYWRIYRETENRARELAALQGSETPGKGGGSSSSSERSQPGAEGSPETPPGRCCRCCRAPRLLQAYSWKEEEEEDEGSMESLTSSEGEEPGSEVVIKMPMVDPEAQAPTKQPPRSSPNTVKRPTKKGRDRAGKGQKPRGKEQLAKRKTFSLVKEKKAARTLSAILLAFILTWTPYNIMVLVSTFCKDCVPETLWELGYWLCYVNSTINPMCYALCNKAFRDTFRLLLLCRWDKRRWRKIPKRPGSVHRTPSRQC
In short: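 Radioligand competition binding; Ki given as mean ± SD from two individual experiments, each run in triplicate.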

Homo sapiens [7] = species on record: Homo sapiens; experiment: Selectivity index, ratio of Ki for displacement of [3H] Spiperone from human D2S receptor expressed in CHO cells to Ki for displacement of [3H] Spiperone from human D4.4 receptor expressed in CHO cells; format: cell-based; in short: as §1

Chain of D(1A) dopamine receptor (P21728 whole entry): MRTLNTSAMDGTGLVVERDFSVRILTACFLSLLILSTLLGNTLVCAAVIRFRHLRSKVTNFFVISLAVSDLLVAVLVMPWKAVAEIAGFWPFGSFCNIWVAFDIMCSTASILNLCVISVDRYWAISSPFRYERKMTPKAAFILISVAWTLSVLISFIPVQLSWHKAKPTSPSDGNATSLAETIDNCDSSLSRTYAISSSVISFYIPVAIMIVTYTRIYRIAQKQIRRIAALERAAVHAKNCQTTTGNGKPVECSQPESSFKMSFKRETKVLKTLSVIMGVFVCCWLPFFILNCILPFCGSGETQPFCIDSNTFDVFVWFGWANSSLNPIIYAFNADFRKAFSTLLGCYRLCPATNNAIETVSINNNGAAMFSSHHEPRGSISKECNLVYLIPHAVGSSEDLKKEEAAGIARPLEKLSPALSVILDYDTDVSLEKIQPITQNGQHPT
Chain of Beta-1 adrenergic receptor (P08588 whole entry): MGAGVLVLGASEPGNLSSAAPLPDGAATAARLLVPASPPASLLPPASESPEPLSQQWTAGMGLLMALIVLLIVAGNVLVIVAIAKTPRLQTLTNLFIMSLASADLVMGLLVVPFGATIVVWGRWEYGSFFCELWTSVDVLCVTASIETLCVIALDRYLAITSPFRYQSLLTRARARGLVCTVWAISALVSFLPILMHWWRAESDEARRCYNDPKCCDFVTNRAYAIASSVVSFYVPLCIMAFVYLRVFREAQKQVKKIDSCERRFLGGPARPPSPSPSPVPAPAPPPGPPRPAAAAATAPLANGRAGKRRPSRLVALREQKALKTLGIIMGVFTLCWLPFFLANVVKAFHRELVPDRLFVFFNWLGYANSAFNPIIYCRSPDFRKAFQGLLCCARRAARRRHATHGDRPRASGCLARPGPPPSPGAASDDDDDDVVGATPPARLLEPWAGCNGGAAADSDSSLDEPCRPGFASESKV
Chain of D(3) dopamine receptor (P35462 whole entry): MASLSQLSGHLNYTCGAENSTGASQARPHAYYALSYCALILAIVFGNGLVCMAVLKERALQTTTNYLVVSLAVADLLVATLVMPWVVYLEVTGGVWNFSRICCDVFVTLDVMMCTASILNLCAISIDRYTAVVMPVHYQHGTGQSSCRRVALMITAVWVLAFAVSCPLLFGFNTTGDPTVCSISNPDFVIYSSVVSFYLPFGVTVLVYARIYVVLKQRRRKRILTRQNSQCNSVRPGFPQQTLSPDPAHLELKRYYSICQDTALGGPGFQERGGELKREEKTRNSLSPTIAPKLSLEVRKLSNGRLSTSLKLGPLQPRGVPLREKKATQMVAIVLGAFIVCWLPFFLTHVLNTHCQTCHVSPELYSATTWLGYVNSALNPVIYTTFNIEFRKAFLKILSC
Chain of Delta-type opioid receptor (P41143 whole entry): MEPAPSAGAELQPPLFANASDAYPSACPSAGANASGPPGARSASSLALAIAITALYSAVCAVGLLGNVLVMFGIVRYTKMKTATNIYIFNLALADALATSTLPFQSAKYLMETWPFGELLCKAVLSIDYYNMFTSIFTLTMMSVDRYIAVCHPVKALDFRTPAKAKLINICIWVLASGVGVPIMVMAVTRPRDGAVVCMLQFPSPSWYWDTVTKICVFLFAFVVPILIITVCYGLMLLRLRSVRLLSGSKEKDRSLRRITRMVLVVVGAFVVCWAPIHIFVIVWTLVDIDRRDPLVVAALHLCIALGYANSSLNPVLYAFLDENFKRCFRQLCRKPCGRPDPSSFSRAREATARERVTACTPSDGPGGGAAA

Molecule `COc1ccccc1N1CCN(CCCNC(=O)NN(Cc2ccc(F)cc2)c2ccccc2)CC1` has a Ki (D(3) dopamine receptor) of 310 nM, a Ki [1] of 19 µM and a Ratio Ki (Homo sapiens [2]) of 250. The Ki [3] was 860 nM, the Ki [4] was > 50 µM and the EC50 (D(4) dopamine receptor) was 41 nM. For the same molecule, the Ki (D(1A) dopamine receptor) was 360 nM, the Activity [5] was “inactive” and the Ki [6] was 15 µM. For the same molecule, the Ratio Ki (Homo sapiens [7]) was 200.
